# According to ChEMBL document CHEMBL2086380 (J Med Chem, 2012):
# The source made the active and inactive calls. The rule behind the calls is not given here.
# Columns and labels:
# HCT-116 [1] = test: Antiproliferative activity against human HCT116 cells after 72 hrs by CellTiterGlo assay; conditions: HCT-116, 72 h
# A-375 [2] = test: Antiproliferative activity against human A375 cells after 72 hrs by CellTiterGlo assay; conditions: A-375, 72 h
# [3] = target: T1, Dual specificity mitogen-activated protein kinase kinase 1 (Homo sapiens, UniProt Q02750); test: Inhibition of MEK1-mediated ERK1 phosphorylation after 30 mins by HTRF assay
# T1 sequence (Q02750 whole entry): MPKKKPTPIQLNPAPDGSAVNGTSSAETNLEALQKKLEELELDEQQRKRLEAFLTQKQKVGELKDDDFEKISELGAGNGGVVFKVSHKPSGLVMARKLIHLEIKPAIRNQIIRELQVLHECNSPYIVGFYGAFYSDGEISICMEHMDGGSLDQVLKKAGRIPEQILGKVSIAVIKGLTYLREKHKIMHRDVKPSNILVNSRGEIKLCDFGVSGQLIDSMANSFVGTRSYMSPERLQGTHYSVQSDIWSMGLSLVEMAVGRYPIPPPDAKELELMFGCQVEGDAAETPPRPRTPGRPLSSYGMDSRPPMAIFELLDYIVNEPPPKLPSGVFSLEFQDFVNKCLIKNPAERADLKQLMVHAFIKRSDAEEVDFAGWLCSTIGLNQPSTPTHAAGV
# [4] = target: T1, Dual specificity mitogen-activated protein kinase kinase 1; test: Inhibition of MEK1-mediated ERK1 phosphorylation in human HCT116 cells after 2 hrs by immunofluorescence high content imaging
# [5] = target: T1, Dual specificity mitogen-activated protein kinase kinase 1; test: Inhibition of MEK1-mediated ERK1 phosphorylation in human A375 cells after 2 hrs by immunofluorescence high content imaging
# [6] = Plasma protein binding in mouse; assay type: ADME, cell-free; conditions: read-out: PPB (converted)
# [7] = Half life in mouse at 1 mg/kg, iv; assay type: ADME, organism-based; design: dose 1 mg/kg, route intravenous; conditions: in vivo
# [8] = Clearance in mouse at 1 mg/kg, iv; assay type: ADME, organism-based; design: dose 1 mg/kg, route intravenous; conditions: in vivo
# [9] = (§1) AUC in mouse at 1 mg/kg, iv; assay type: ADME, organism-based, Plasma; design: dose 1 mg/kg, route intravenous; conditions: plasma
# [10] = (§2) AUC in mouse at 25 mg/kg, po; assay type: ADME, organism-based, Plasma; design: dose 25 mg/kg, route oral; conditions: plasma
# Procedure, shortened: (§3)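 Oral PK: rat dosed 5 mg/kg PO as solution; mouse dosed 25 mg/kg PO as suspension. Plasma AUC (μM·h) and bioavailability F (%) determined.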
# [11] = Volume of distribution at steady state in mouse at 1 mg/kg, iv; assay type: ADME, organism-based; design: dose 1 mg/kg, route intravenous; conditions: in vivo, read-out: Vdss
# [12] = Ratio of EC50 for human A375 cells to IC50 for MEK1-mediated ERK1 phosphorylation; design: species or system A-375
# [13] = Ratio of EC50 for human HCT116 cells to IC50 for MEK1-mediated ERK1 phosphorylation; design: species or system HCT-116
# HCT-116 [14] = test: Antitumor activity against human HCT116 cells xenografted in nude nu/nu mouse assessed as tumor growth inhibition at 5 mg/kg, po administered QD for 3 weeks relative to vehicle-treated control; assay type: functional
# Procedure, shortened: (§4)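 HCT116 colorectal xenografts in nude mice; animals randomized, dosed orally once daily for 3 weeks at 5, 25 or 75 mg/kg vs vehicle. Tumor volume and body weight tracked; animals euthanized at tumor volume >2000 mm³ or body weight loss >20%.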
# A-375 [15] = test: Ratio of EC50 for human HCT116 cells to EC50 for human A375 cells; assay type: functional
# Mus musculus [16] = test: Oral bioavailability in mouse at 25 mg/kg; assay type: ADME, organism-based; conditions: in vivo; procedure, shortened: as §3
# Mus musculus [17] = test: Toxicity in nude nu/nu mouse bearing human HCT116 xenograft assessed as body weight loss at 75 mg/kg, po administered QD for 3 weeks relative to vehicle-treated; assay type: organism-based; design: dose 75 mg/kg, route oral; conditions: in vivo, 504 h; procedure, shortened: as §4
# [18] = Solubility of the compound in fasted state simulated intestinal fluid; assay type: physicochemical
# Procedure, shortened: (§5)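 Solubility measured in aqueous buffer at pH 6.5 and in fasted-state simulated intestinal fluid (FASSIF), expressed in […].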
# [19] = Oral bioavailability in rat at 5 mg/kg; assay type: ADME, organism-based; conditions: in vivo; procedure, shortened: as §3
# HCT-116 [20] = test: Antitumor activity against human HCT116 cells xenografted in nude nu/nu mouse assessed as tumor growth inhibition at 25 and 75 mg/kg, po administered QD for 3 weeks relative to vehicle-treated; assay type: functional, organism-based; design: dose 75 mg/kg; procedure, shortened: as §4
# Mus musculus [21] = test: as §1; assay type: ADME, organism-based, Plasma; design: dose 1 mg/kg, route intravenous; conditions: in vivo
# Rattus norvegicus [22] = test: Drug metabolism in rat assessed as glucuronidation at 5 mg/kg, po; assay type: ADME, organism-based; design: dose 5 mg/kg, route oral; conditions: in vivo
# Mus musculus [23] = test: as §2; assay type: ADME, organism-based, Plasma; design: dose 25 mg/kg, route oral; conditions: in vivo; procedure, shortened: as §3
# [24] = Permeability from basal to apical side of MDCK cells; assay type: ADME, cell-based, Canis lupus familiaris; conditions: dog, read-out: permeability
# Procedure, shortened: (§6)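 MDCK monolayer permeability measured in A→B and B→A directions, expressed as ×10⁻⁶ cm/s; efflux ratio taken as B:A over A:B.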
# [25] = AUC in rat at 5 mg/kg, po; assay type: ADME, organism-based; design: dose 5 mg/kg, route oral; conditions: plasma; procedure, shortened: as §3
# [26] = Half life in mouse at 25 mg/kg, po; assay type: ADME, organism-based; design: dose 25 mg/kg, route oral; conditions: in vivo
# [27] = AUC in rat at 1 mg/kg, iv; assay type: ADME, organism-based; design: dose 1 mg/kg, route intravenous; conditions: plasma
# Rattus norvegicus [28] = test: Unbound AUC in po dosed rat; assay type: ADME, organism-based; conditions: in vivo
# [29] = Plasma protein binding in rat; assay type: ADME, cell-free; conditions: read-out: PPB (converted)
# Rattus norvegicus [30] = test: Drug metabolism in rat assessed as hydroxamate cleavage at 5 mg/kg, po; assay type: ADME, organism-based; design: dose 5 mg/kg, route oral; conditions: in vivo
# [31] = Permeability from apical to basal side of MDCK cells; assay type: ADME, cell-based, Canis lupus familiaris; conditions: dog, read-out: permeability; procedure, shortened: as §6
# [32] = Volume of distribution at steady state in rat at 1 mg/kg, iv; assay type: ADME, organism-based; design: dose 1 mg/kg, route intravenous; conditions: in vivo, read-out: Vdss
# Mus musculus [33] = test: Inhibition of MEK-mediated ERK1/2 Thr185/Tyr187 phosphorylation in human HCT116 cells xenografted in nude nu/nu mouse at 25 mg/kg, po administered as single dose after 8 hrs relative to vehicle-treated control; assay type: functional; conditions: HCT-116, 8 h
# Rattus norvegicus [34] = organism: Rattus norvegicus; test: Unbound clearance in rat; assay type: ADME, organism-based; conditions: in vivo
# [35] = Half life in rat at 1 mg/kg, iv; assay type: ADME, organism-based; design: dose 1 mg/kg, route intravenous; conditions: in vivo
# Mus musculus [36] = test: Toxicity in nude nu/nu mouse bearing human HCT116 xenograft assessed as body weight loss at 5 mg/kg, po administered QD for 3 weeks relative to vehicle-treated; assay type: organism-based; design: dose 5 mg/kg, route oral; conditions: in vivo, 504 h; procedure, shortened: as §4
# [37] = Clearance in rat at 1 mg/kg, iv; assay type: ADME, organism-based; design: dose 1 mg/kg, route intravenous; conditions: in vivo
# [38] = Solubility of the compound at pH 6.5; assay type: physicochemical; conditions: buffer; procedure, shortened: as §5
# Cytochrome P450 2C19 = Cytochrome P450 2C19 (Homo sapiens, UniProt P33261); test: Inhibition of CYP2C19; assay type: ADME
# Sequence of Cytochrome P450 2C19 (P33261 whole entry): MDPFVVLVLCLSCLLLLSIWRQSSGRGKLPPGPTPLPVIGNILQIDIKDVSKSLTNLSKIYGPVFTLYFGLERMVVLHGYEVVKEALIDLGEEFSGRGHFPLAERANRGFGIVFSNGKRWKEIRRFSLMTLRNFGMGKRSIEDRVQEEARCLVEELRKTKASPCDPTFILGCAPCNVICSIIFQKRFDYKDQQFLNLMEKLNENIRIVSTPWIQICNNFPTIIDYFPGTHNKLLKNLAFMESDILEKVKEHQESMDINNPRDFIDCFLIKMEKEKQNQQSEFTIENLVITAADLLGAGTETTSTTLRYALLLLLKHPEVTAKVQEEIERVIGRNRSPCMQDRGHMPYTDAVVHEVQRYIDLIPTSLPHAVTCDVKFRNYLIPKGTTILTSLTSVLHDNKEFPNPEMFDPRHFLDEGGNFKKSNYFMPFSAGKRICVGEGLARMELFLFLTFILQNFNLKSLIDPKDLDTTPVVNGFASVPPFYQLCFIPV
# Cytochrome P450 2C9 = Cytochrome P450 2C9 (Homo sapiens, UniProt P11712); test: Inhibition of CYP2C9; assay type: ADME
# Sequence of Cytochrome P450 2C9 (P11712 whole entry): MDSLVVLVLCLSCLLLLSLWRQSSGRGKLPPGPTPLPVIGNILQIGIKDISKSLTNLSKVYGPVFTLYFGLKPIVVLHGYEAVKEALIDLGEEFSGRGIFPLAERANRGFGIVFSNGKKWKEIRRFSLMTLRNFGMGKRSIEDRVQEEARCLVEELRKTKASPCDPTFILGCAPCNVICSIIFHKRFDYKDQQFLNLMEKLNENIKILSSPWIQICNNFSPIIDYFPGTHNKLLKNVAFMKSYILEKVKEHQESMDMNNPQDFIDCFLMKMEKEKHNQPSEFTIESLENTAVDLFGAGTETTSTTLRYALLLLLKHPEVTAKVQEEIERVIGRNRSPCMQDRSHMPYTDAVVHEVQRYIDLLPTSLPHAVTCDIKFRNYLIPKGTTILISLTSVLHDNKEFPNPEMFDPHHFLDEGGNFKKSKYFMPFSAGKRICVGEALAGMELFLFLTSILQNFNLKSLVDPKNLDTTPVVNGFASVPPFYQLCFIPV
# [39] = Efflux ratio of permeability from basal to apical to apical to basal side of MDCK cells; assay type: ADME, cell-based, Canis lupus familiaris; conditions: dog; procedure, shortened: as §6
smiles,measurement,setting,value
O=C(NOC[C@H](O)CO)c1oc2ccncc2c1Nc1ccc(I)cc1F,EC50,HCT-116 [1],314 nM
same,EC50,A-375 [2],264 nM
CCONC(=O)c1ccc2[nH]ncc2c1Nc1ccc(I)cc1F,EC50,HCT-116 [1],132 nM
same,EC50,A-375 [2],4.9 nM
same,IC50,[3],93 nM
same,EC50,[4],1.3 nM
same,EC50,[5],2.4 nM
C[C@H](O)CONC(=O)c1oc2c(F)cncc2c1Nc1ccc(I)cc1F,fraction unbound,[6],0.016
same,half-life,[7],2.3 h
same,EC50,HCT-116 [1],175 nM
same,clearance,[8],7.7 mL/min/kg
same,EC50,A-375 [2],23 nM
same,AUC,[9],4.42 µM·h
same,AUC,[10],192 µM·h
same,Vd,[11],0.71 L/kg
same,IC50,[3],35 nM
same,Ratio,[12],0.65
same,Ratio,[13],5
same,Activity,HCT-116 [14],Active
same,EC50,[4],4 nM
same,Ratio EC50,A-375 [15],8
same,EC50,[5],7.2 nM
same,F,Mus musculus [16],173%
O=C(NOCC1CC1)c1ccc2[nH]ncc2c1Nc1ccc(I)cc1F,EC50,HCT-116 [1],127 nM
same,EC50,A-375 [2],9 nM
O=C(NOCCO)c1ccc2[nH]ncc2c1Nc1ccc(I)cc1F,Activity,Mus musculus [17],10%
same,fraction unbound,[6],0.03
same,half-life,[7],0.6 h
same,solubility,[18],180 µg/mL
same,EC50,HCT-116 [1],16 nM
same,clearance,[8],88 mL/min/kg
same,bioavailability,[19],21%
same,EC50,A-375 [2],2 nM
same,growth inhibition (GI),HCT-116 [20],Active
same,AUC,Mus musculus [21],0.41 µM·h
same,Drug metabolism,Rattus norvegicus [22],Active
same,AUC,Mus musculus [23],1.96 µM·h
same,Papp B→A,[24],13.8 ×10⁻⁶ cm/s
same,AUC,[25],1.06 µM·h
same,half-life,[26],2.9 h
same,Vd,[11],2 L/kg
same,AUC,[27],1.01 µM·h
same,fAUC,Rattus norvegicus [28],0.04 µM·h
same,fraction unbound,[29],0.039
same,Drug metabolism,Rattus norvegicus [30],Active
same,Papp A→B,[31],9.9 ×10⁻⁶ cm/s
same,Vd,[32],2.4 L/kg
same,inhibition in vivo at 5 mg/kg,"HCT-116 [14]; HCT-116, 504 h, read-out: GI",94%
same,inhibition in vivo at 25 mg/kg,Mus musculus [33],70%
same,CL free,Rattus norvegicus [34],923 mL/min/kg
same,F,Mus musculus [16],94%
same,half-life,[35],1.4 h
same,Activity,Mus musculus [36],Non-toxic
same,clearance,[37],36 mL/min/kg
same,solubility,[38],80 µg/mL
O=C(NOC[C@H](O)CO)c1ccc2cnsc2c1Nc1ccc(I)cc1F,EC50,HCT-116 [1],62 nM
same,bioavailability,[19],51%
same,EC50,A-375 [2],10 nM
same,AUC,[25],5.7 µM·h
same,AUC,[27],2.2 µM·h
same,fAUC,Rattus norvegicus [28],0.046 µM·h
same,fraction unbound,[29],0.008
same,IC50,[3],20 nM
same,Ratio,[12],0.47
same,Vd,[32],0.97 L/kg
same,Ratio,[13],2.9
same,EC50,[4],0.9 nM
same,CL free,Rattus norvegicus [34],1875 mL/min/kg
same,EC50,[5],1.1 nM
same,half-life,[35],1.6 h
same,clearance,[37],15 mL/min/kg
O=C(NOCCO)c1ccc2[nH]ncc2c1Nc1ccc(Br)cc1F,EC50,HCT-116 [1],193 nM
same,bioavailability,[19],34%
same,EC50,A-375 [2],19 nM
same,AUC,[25],1.29 µM·h
same,AUC,[27],0.75 µM·h
same,fraction unbound,[29],0.035
same,IC50,[3],125 nM
same,Ratio,[12],0.15
same,Vd,[32],1.5 L/kg
same,Ratio,[13],1.5
same,EC50,[4],3.4 nM
same,Ratio EC50,A-375 [15],8
same,EC50,[5],6.4 nM
same,half-life,[35],0.36 h
same,clearance,[37],54 mL/min/kg
O=C(NOCCO)c1ccc2cnsc2c1Nc1ccc(I)cc1F,inhibition (INH),Cytochrome P450 2C19,Not Active
same,EC50,HCT-116 [1],44 nM
same,EC50,A-375 [2],7 nM
same,inhibition (INH),Cytochrome P450 2C9,Not Active
O=C(NCCCO)c1ccc2[nH]ncc2c1Nc1ccc(I)cc1F,IC50,[3],> 10000 nM
O=C(NOC[C@H](O)CO)c1ccc2[nH]ncc2c1Nc1ccc(I)cc1F,efflux ratio,[39],3.5
same,EC50,HCT-116 [1],31 nM
same,EC50,A-375 [2],12 nM
same,Papp B→A,[24],7.1 ×10⁻⁶ cm/s
same,IC50,[3],15 nM
same,Ratio,[12],0.8
same,Papp A→B,[31],2 ×10⁻⁶ cm/s
same,Ratio,[13],2
same,EC50,[4],0.4 nM
same,EC50,[5],3.7 nM
